Compound activity as filed in PubChem.
Ecoli rRNA inh – inhibits bacterial ribosomal RNA function over humanized ribosomes; GFP signal change (wild-type ribosome), % (test concentration not listed); AID 720706; hit rate 1.6% among 350,000; E. coli WT GFP vs humanized-ribosome RFP mutants, fluorescence, 24 h; stronger effect = lower value; DMSO median 0, no signal -100;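 active means significant combined selectivity score with lowered wild-type GFP, culture density cut under 30%, mutant RFP and density less affected; inactive means any of these conditions unmet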
Cneo AK release – Cryptococcus neoformans lysis via adenylate kinase release | C. neoformans lysis, adenylate kinase release luminescence, 4 h; normalised: neutral wells 0, clomiphene wells 100 | AID 651654 | hit rate 0.2% among 360,000 | lysis activity, % at 15 µM;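 active means mean lysis activity across replicates of at least 80%, whatever share of replicates individually reach that level; inactive means mean lysis activity below 80%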
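Signal: Adenylate kinase release luminescence | Assay system: Log-phase Cryptococcus neoformans yeast cells | Input: Cells at 5 × 10^6 per mL | Buffer or medium: Fresh YPD growth medium | Compound: Single dose | Schedule: Static 4 h at 37 °C with compound, 1 h detection | Controls: Clomiphene | Read-out: Luminescence rise reflecting yeast cell lysis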
C2C12 statin – suppression of simvastatin myotoxicity. hit rate 0.78% among 330,000. C2C12 myotubes + simvastatin, ATP luminescence, 48 h; scaled: DMSO 0, geranylgeraniol control 100. rescue of ATP level, % at 7.49 µM;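 active means mean ATP rescue above about 67%, or every replicate alone reaching that limit, limit read from the data, passing the limit was not always enough; inconclusive means no clear call, values can overlap the other calls; inactive means mean under the limit and some replicate under it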;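 further: myotubes were challenged with 10 µM simvastatin during compound exposure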
S100A4 inh HTS – blocks human S100A4 binding to myosin IIA peptide | P26447 | S100A4/TAMRA-MyoIIA peptide fluorescence polarization | inhibition, % at 10.7 µM | hit rate 0.14% among 360,000;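 active means mean inhibition of at least 70% across replicates, with every replicate also reaching that level; inconclusive means mean inhibition reaches 70% but some replicates fall short; inactive means mean inhibition below 70%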
Target sequence (P26447 whole entry, looked up): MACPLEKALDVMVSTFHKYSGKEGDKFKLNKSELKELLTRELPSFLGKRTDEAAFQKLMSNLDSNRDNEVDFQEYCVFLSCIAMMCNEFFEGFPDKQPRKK
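Material: human S100A4 monomer with TAMRA-labelled myosin IIA peptide; buffer or medium: HEPES pH 7.2 with CaCl2, KCl, NaCl, DTT, Triton; compound dosing: one concentration per compound; schedule: 5 min incubation before reading; benchmarks: neutral control DMSO, positive control TFP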
PGC1a acetyl inh – PGC1a acetylation modulation, inhibitor mode | U2OS PGC1a acetylation, AlphaScreen anti-acetyl-lysine; with virally co-expressed GCN5 acetyltransferase | inhibition, % at 15.6 µM | hit rate 0.17% among 350,000 | AID 651687;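 active means every replicate shows inhibition of at least 40%; inconclusive means mean inhibition at least 40% but some replicate below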;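 further: 0% = neutral control wells and 100% = positive control wells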
SIRT5 block – inhibitors of human sirtuin-5 desuccinylase | Q9NXA8 | Purified SirT5, succinyl-peptide AMC, trypsin-coupled fluorescence | inhibition, % at 15 µM | hit rate 1.1% among 330,000 | AID 652115; in the data active means inhibition above about 15%; inconclusive means no clear call, values can overlap the other calls
Target sequence (Q9NXA8 whole entry, looked up): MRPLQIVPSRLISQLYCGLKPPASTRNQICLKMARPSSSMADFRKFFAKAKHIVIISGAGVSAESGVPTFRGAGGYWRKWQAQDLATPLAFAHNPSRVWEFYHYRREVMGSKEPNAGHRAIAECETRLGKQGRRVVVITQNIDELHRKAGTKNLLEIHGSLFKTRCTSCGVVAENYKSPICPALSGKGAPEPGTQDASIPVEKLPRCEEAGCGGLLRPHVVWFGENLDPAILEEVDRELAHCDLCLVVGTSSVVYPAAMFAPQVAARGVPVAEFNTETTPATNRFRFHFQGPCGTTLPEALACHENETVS
Starred values were filed as active, the others as inactive; ? = inconclusive; / = no result shown; ! = a repeat was not active. This is a sample that favours compounds with a hit; in the whole collection about 3% have one here.

SMILES | Ecoli rRNA inh | Cneo AK release | C2C12 statin | S100A4 inh HTS | PGC1a acetyl inh | SIRT5 block
O=C([C@H]1[C@H](CO)[C@H]2Cn3c(cccc3=O)[C@H]2N1Cc1ccccn1)N1CCC(Cc2ccccc2)CC1 | 1 | / | / | 0 | / | 1
O=S(=O)(c1cccc(NC(=S)N2CCN(c3ccc(F)cc3)CC2)c1)C(F)F | -17 | / | / | -22 | / | 30*
CCOC(=O)c1ccc(Nc2ncnc3c2cnn3C)cc1 | 7 | -3 | 8 | -7 | -10 | 0
CC(C)[C@@H]1COCn2nncc2CC[C@H](C)C(=O)N1 | 0 | / | / | / | / | /
CCCNC(=O)Nc1ccc2c(c1)C(=O)N(C)[C@@H]1CC[C@H](CC(=O)NCCCN(C)C)O[C@H]1CO2 | 1 | 1 | -43 | 18 | 5 | 1
Cc1ccc2c(c1)-c1c(cnn1CC(=O)O)CO2 | / | 2 | 92* | / | 2 | /
COc1cc(/C=N/OCC(=O)Nc2cc(C)on2)ccc1OCc1ccccc1 | 9 | 0 | / | 2 | -4 | 28*
Cn1cnc(S(=O)(=O)N2C[C@H](O)COC[C@H]3O[C@@H](CC(=O)NC4Cc5ccccc5C4)CC[C@@H]32)c1 | 4 | 39 | -10 | -3 | 6 | 2
CCCn1nnc(NC(=O)c2ccc(-c3cccc(Cl)c3)o2)n1 | / | 0 | / | / | -5 | /
COc1ccc(CC(=O)Nc2ccc(-c3cn4ccccc4n3)cc2)cc1 | / | -6 | 111* | / | -5 | /
C[C@@H]1CCCCO[C@H](CN(C)Cc2ccc(C(=O)O)cc2)[C@@H](C)CN([C@H](C)CO)C(=O)c2cc(NS(=O)(=O)c3ccccc3)ccc2O1 | 2 | -2 | 0 | / | 5 | /
O=C(O)CC(C(=O)O)N1C(=O)/C(=C/C=C/c2ccco2)SC1=S (stereo not drawn) | 17 | 0 | 9 | -20 | -3 | 30*
COc1ccccc1-c1cnc2c(c1)C(=O)N([C@H](C)CO)C[C@H](C)[C@H](CN(C)C(=O)c1cccnc1)O2 | -3 | -3 | 4 | 2 | -8 | 0
COc1cc(/C=N/Nc2ccc(S(N)(=O)=O)cc2[N+](=O)[O-])cc(OC)c1O | 1 | / | / | 2 | / | 0
Cc1noc(C)c1S(=O)(=O)Nc1ccc2c(c1)C(=O)N([C@@H](C)CO)C[C@H](C)[C@H](CN(C)C(=O)c1ccccc1)OCCCC[C@H](C)O2 | -2 | -10 | / | -6 | 3 | 2
Cc1nn(-c2ccccc2)c2sc(C(=O)OCn3nnc4ccccc4c3=O)cc12 | 14 | -3 | / | 1 | 1 | 17*
CCCC#Cc1ccc2c(c1)O[C@@H](CN(C)C(=O)Nc1ccc(OC)cc1)[C@H](C)CN([C@@H](C)CO)S2(=O)=O | -28 | -1 | 27 | -1 | -11 | 10
CNC[C@H]1Oc2c(N)cccc2C(=O)N([C@H](C)CO)C[C@@H]1C | 0 | -2 | -7 | 8 | 9 | 3.0*
Cc1noc(C)c1S(=O)(=O)Nc1ccc2c(c1)C(=O)N([C@@H](C)CO)C[C@H](C)[C@@H](CN(C)S(=O)(=O)c1cccs1)OCCCC[C@@H](C)O2 | -1 | 1 | -47 | / | / | /
OC[C@@H]1CN(Cc2ccccc2)C[C@H](n2cnc3c(NCc4ccco4)ncnc32)O1 | 2 | 0 | 0 | -15 | 101* | -1
C[C@@H]1CN([C@@H](C)CO)C(=O)c2cc(N(C)C)ccc2O[C@@H](C)CCCCO[C@@H]1CN(C)C(=O)Nc1ccc2c(c1)OCO2 | 0 | / | 29 | / | / | /
CN(C(=O)CC1C(=O)NCCN1Cc1ccccc1C(F)(F)F)C1CCOCC1 (stereo not drawn) | 10 | 0 | -1 | -6 | 10 | 32*
C/C=C/c1ccc([C@H]2[C@@H](CO)N(C(C)=O)[C@@H]2CN(CCC)C(=O)C2CCC2)cc1 | -3 | / | / | 2 | / | -1
Cc1nn(-c2ccccc2)c2nc(C(F)(F)F)[nH]c(=O)c12 | -15 | / | / | -8 | / | -3
COC(=O)c1cc(NC(=O)CSc2nnc(N)s2)ccc1Cl | -22* | 2 | 1 | -7 | 13 | 2
SMILES | Ecoli rRNA inh | Cneo AK release | C2C12 statin | S100A4 inh HTS | PGC1a acetyl inh | SIRT5 block
Oc1cccc(/C=N/N(Cc2ccccc2)c2ccccc2)c1 | -42* | / | / | 1 | -3 | 1
COc1ccc(NC(=O)Nc2ccc3c(c2)C(=O)N([C@H](C)CO)C[C@@H](C)[C@@H](CN(C)S(=O)(=O)c2ccc(Cl)cc2)OCCCC[C@H](C)O3)cc1 | 5 | 96* | / | -6 | 2 | -1
C[C@H](CO)N1C[C@H](C)[C@H](CN(C)Cc2ccc(C(F)(F)F)cc2)Oc2ccc(NS(=O)(=O)c3ccc(F)cc3)cc2CC1=O | -2 | 5 | 0 | -17 | 7 | 12
CC(C)CC#Cc1ccc2c(c1)O[C@@H](CN(C)C(=O)CN(C)C)[C@H](C)CN([C@H](C)CO)S2(=O)=O | 6 | -2 | -15 | -7 | 6 | -6
CCCCCCCCN1C(=O)[C@H](CC(=O)NCC2CCCCC2)C[C@@]2(C(=O)OCC)CCCC=C12 | 10 | / | / | -1 | / | 0
C/C(N)=C(/C#N)C(=O)CSc1nnc(Nc2ccccc2)s1 | -4 | / | / | -1 | / | 18*
CN(CCOc1ccccc1)C(=O)c1cc([N+](=O)[O-])cc([N+](=O)[O-])c1 | 21 | / | / | -5 | / | 27*
Cc1ccc(S(=O)(=O)N(C)C[C@@H]2OCCCC[C@H](C)Oc3ccc(NS(=O)(=O)c4ccccc4)cc3C(=O)N([C@H](C)CO)C[C@@H]2C)cc1 | 0 | 0 | 23 | 9 | -13 | 21*
COC(=O)C1=CN(Cc2ccc(OC)cc2)C=C(C(=O)OC)C1c1ccsc1 | -22* | / | / | -5 | -8 | -23
Cc1nn(-c2ccc(N3CCCCC3)nn2)c(C)c1CCC(=O)Nc1cccc(F)c1 | -13 | -4 | 9 | 0 | / | 9
CCOC(=O)C1=C[C@@H](c2ccccc2)N(S(=O)(=O)c2ccc(C)cc2)[C@H]1c1ccccc1Cl | 6 | -1 | -2 | -2 | -12 | 23*
NNC(=O)Nc1cccc(C(F)(F)F)c1 | 20 | 3 | 5 | 2 | 2 | 41*
COc1ccccc1C(c1nnnn1Cc1ccccc1)N1CCN(C2CCCC2)CC1 (stereo not drawn) | / | 0 | -6 | / | -6 | /
COc1ccccc1CNC(=O)C1CCC(CNS(=O)(=O)c2ccc(F)cc2)CC1 (stereo not drawn) | 6 | -1 | 6 | 3 | 6 | 21*
COc1ccc(S(=O)(=O)Nc2ccc3c(c2)C(=O)N([C@H](C)CO)C[C@@H](C)[C@@H](CN(C)Cc2ccccc2)OCCCC[C@@H](C)O3)cc1 | 2 | -1 | / | / | -21 | /
